This is an account of results in ChEMBL document CHEMBL1132602, “Identification of novel classes of protein kinase inhibitors using combinatorial peptide chemistry based on functional genomics knowledge” (J Med Chem, 1999).

One assay has as its target CaM kinase II (Homo sapiens, UniProt Q13557+Q13555+Q13554+Q9UQM7). Briefly: Inhibitory activity against CaMPKII (Calcium/calmodulin-dependent protein kinase type II). The class given is protein assay.
The target in assay [1] is Myosin light chain kinase, smooth muscle (Gallus gallus, UniProt P11799). Description: Inhibitory activity against MLCK (smooth muscle myosin light chain kinase).
Sequence of Myosin light chain kinase, smooth muscle (P11799 whole entry): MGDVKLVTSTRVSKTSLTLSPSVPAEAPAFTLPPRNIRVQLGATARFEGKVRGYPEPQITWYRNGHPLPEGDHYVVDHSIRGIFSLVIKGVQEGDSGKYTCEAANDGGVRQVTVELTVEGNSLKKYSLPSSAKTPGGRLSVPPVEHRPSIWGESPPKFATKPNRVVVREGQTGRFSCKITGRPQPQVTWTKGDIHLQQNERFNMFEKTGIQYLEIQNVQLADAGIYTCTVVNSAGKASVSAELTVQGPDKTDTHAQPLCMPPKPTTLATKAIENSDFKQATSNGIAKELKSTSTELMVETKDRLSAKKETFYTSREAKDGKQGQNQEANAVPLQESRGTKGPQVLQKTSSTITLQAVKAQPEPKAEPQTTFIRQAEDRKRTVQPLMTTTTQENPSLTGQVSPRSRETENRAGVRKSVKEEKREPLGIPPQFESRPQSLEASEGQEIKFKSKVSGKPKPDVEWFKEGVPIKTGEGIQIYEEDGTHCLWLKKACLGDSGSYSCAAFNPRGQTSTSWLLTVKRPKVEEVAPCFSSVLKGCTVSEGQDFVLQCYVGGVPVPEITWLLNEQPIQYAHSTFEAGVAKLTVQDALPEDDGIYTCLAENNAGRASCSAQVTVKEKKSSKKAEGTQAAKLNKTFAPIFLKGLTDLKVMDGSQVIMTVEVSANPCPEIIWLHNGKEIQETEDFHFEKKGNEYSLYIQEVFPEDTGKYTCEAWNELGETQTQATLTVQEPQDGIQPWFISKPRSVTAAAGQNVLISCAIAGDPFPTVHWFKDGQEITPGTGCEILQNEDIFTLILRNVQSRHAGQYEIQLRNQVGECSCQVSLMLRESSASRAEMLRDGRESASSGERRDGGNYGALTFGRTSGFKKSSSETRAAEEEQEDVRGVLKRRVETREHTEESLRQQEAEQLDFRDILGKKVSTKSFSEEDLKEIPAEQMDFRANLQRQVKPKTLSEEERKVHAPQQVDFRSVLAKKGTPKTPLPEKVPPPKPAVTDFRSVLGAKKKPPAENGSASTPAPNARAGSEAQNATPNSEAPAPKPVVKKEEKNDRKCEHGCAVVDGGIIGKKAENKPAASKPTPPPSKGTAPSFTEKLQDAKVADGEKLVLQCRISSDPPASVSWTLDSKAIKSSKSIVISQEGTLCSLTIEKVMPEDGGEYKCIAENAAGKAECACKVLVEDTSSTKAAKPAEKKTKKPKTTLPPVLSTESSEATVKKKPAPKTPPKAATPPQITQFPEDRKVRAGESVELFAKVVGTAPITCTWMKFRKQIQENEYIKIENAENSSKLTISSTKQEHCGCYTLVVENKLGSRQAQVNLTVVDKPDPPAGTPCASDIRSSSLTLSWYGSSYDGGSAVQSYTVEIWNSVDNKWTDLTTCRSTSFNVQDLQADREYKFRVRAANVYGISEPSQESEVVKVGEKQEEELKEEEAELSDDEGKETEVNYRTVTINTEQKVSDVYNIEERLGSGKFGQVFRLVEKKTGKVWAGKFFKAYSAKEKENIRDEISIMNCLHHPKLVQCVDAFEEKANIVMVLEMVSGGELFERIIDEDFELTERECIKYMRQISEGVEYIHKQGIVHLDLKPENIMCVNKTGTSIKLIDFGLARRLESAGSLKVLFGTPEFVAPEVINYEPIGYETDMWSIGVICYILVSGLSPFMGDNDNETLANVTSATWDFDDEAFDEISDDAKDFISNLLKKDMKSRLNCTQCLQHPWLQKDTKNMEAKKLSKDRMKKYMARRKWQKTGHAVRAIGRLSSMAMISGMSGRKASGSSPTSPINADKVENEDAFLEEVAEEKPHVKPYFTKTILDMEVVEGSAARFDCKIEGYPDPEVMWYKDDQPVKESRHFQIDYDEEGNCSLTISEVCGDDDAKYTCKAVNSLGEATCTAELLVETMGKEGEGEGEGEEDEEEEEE
Assay [2] is described as follows: Ratio of the inhibitory concentrations against CaMPKII and MLCK. IC50 (CaMPKII ) / IC50 (MLCK). The essentials:
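Ratio of IC50 values from the two radiometric assays, both with 0.2 mM [γ-32P]ATP and 20 μM peptide substrate. CaMPKII was activated with 30 μM CaM and 2 mM CaCl2 and run 8 min. Chicken gizzard MLCK was activated with 1 μM CaM and 5 μM CaCl2 and run 20 min. Both at 25 °C, IC50 from 15–85% activity regression.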

Starred links: 1 amine or outer side, 2 acyl side, 3 side chain; linkers in the order of their positions; H or OH if unused. Non-standard residues stand in square brackets, D forms with d. Residues, ends and D or L forms follow the SMILES beside them. X1 = O=C(C1CCC(N[*:1])CC1)[*:2]

`C[C@@H](O)[C@H](NC(=O)[C@H](CCCCN)NC(=O)[C@H](Cc1ccc(O)cc1)NC(=O)[C@H](CCCCN)NC(=O)[C@H](CCCCN)NC(=O)[C@@H](N)CCCN=C(N)N)C(=O)N[C@@H](CCCN=C(N)N)C(=O)N[C@@H](CCCN=C(N)N)C(=O)N[C@@H](CCCCN)C(N)=O`: the results for the IC50 (on CaM kinase II; in assay [1]) were greater than 200000 nM and 730 nM, respectively.

With `CC[C@H](C)[C@H](NC(=O)[C@H](CCCCN)NC(=O)[C@H](Cc1ccc(O)cc1)NC(=O)[C@H](CCCCN)NC(=O)[C@H](CCCCN)NC(=O)[C@@H](N)CCCNC(=N)N)C(=O)N[C@@H](CCCNC(=N)N)C(=O)N[C@@H](CCCNC(=N)N)C(=O)N[C@@H](CCCCN)C(N)=O`, the half-inhibitory concentration (IC50) amounted to 57400 nM at CaM kinase II and 160 nM in assay [1].

On to `CC[C@@H](C)[C@H](NC(=O)[C@H](CCCCN)NC(=O)[C@H](Cc1ccc(O)cc1)NC(=O)[C@H](CCCCN)NC(=O)[C@H](CCCCN)NC(=O)[C@@H](N)CCCN=C(N)N)C(=O)N[C@@H](CCCN=C(N)N)C(=O)N[C@@H](CCCN=C(N)N)C(=O)N[C@@H](CCCCN)C(N)=O`, for which, in assay [2], the Ratio amounted to 359.

Consider `C[C@H](O)[C@H](NC(=O)[C@H](CCCCN)NC(=O)[C@H](Cc1ccc(O)cc1)NC(=O)[C@H](CCCCN)NC(=O)[C@H](CCCCN)NC(=O)[C@@H](N)CCCN=C(N)N)C(=O)N[C@@H](CCCN=C(N)N)C(=O)N[C@@H](CCCN=C(N)N)C(=O)N[C@@H](CCCCN)C(N)=O`, for which the Ratio in assay [2] was greater than 274.

As to `NCCCC[C@H](NC(=O)[C@H](CCCN=C(N)N)NC(=O)[C@H](CCCN=C(N)N)NC(=O)C1CCC(NC(=O)[C@H](CCCCN)NC(=O)[C@H](Cc2ccc(O)cc2)NC(=O)[C@H](CCCCN)NC(=O)[C@H](CCCCN)NC(=O)[C@@H](N)CCCN=C(N)N)CC1)C(N)=O` (stereo not given in full) (H-RKKYK[X1]RRK-NH2), the half-maximal inhibitory concentration (IC50) at CaM kinase II is greater than 200000 nM; in assay [1], 270 nM. For the same compound, the Ratio in assay [2] is greater than 741.

Turning to `NCCCC[C@H](NC(=O)[C@H](CCCN=C(N)N)NC(=O)[C@H](CCCN=C(N)N)NC(=O)[C@H](Cc1ccc(O)cc1)NC(=O)C1CCC(NC(=O)[C@H](Cc2ccc(O)cc2)NC(=O)[C@H](CCCCN)NC(=O)[C@H](CCCCN)NC(=O)[C@@H](N)CCCN=C(N)N)CC1)C(N)=O` (stereo not given in full) (H-RKKY[X1]YRRK-NH2), the values for the IC50 (at CaM kinase II; in assay [1]) were greater than 200000 nM and 40 nM, respectively. Moreover, the Ratio in assay [2] was greater than 5000.

Consider `NCCCC[C@H](NC(=O)[C@H](CCCN=C(N)N)NC(=O)[C@H](CCCN=C(N)N)NC(=O)C1CCC(NC(=O)C2CCC(NC(=O)[C@H](Cc3ccc(O)cc3)NC(=O)[C@H](CCCCN)NC(=O)[C@H](CCCCN)NC(=O)[C@@H](N)CCCN=C(N)N)CC2)CC1)C(N)=O` (stereo not given in full) (H-RKKY[X1][X1]RRK-NH2), for which the IC50 at CaM kinase II is greater than 200000 nM; in assay [1], 110 nM. For the same compound, the Ratio in assay [2] is greater than 1820.

As to `NCCCC[C@H](NC(=O)[C@H](CCCN=C(N)N)NC(=O)[C@H](CCCN=C(N)N)NC(=O)[C@H](Cc1ccc(O)cc1)NC(=O)[C@H](CCCCN)NC(=O)C1CCC(NC(=O)[C@H](CCCCN)NC(=O)[C@H](CCCCN)NC(=O)[C@@H](N)CCCN=C(N)N)CC1)C(N)=O` (stereo not given in full) (H-RKK[X1]KYRRK-NH2), the IC50 was greater than 200000 nM at CaM kinase II and 1040 nM in assay [1]. Moreover, the Ratio in assay [2] was greater than 192.

Take `NCCCC[C@H](NC(=O)[C@H](CCCN=C(N)N)NC(=O)[C@H](CCCN=C(N)N)NC(=O)C1CCC(NC(=O)[C@H](CCCCN)NC(=O)C2CCC(NC(=O)[C@H](CCCCN)NC(=O)[C@H](CCCCN)NC(=O)[C@@H](N)CCCN=C(N)N)CC2)CC1)C(N)=O` (stereo not given in full) (H-RKK[X1]K[X1]RRK-NH2): the results for the IC50 (at CaM kinase II; in assay [1]) were greater than 200000 nM and 20000 nM, respectively. In assay [2], the Ratio is greater than 10.

With `N=C(N)NCCC[C@H](NC(=O)[C@H](CCCNC(=N)N)NC(=O)[C@H](Cc1ccc(O)cc1)NC(=O)C1CCC(NC(=O)C2CCC(NC(=O)[C@H](CCCCN)NC(=O)[C@H](CCCCN)NC(=O)[C@@H](N)CCCNC(=N)N)CC2)CC1)C(=O)N[C@@H](CCCCN)C(N)=O` (stereo not given in full) (H-RKK[X1][X1]YRRK-NH2), half-maximal inhibition in assay [1] (IC50) required 2970 nM.

In the case of `NCCCC[C@H](NC(=O)[C@H](CCCN=C(N)N)NC(=O)[C@H](CCCN=C(N)N)NC(=O)[C@H](Cc1ccc(O)cc1)NC(=O)C1CCC(NC(=O)C2CCC(NC(=O)[C@H](CCCCN)NC(=O)[C@H](CCCCN)NC(=O)[C@@H](N)CCCN=C(N)N)CC2)CC1)C(N)=O` (stereo not given in full) (H-RKK[X1][X1]YRRK-NH2), on CaM kinase II, the half-maximal inhibitory concentration (IC50) was greater than 200000 nM. Also, in assay [2], the Ratio was greater than 67.

Take `N=C(N)NCCC[C@H](NC(=O)C1CCC(NC(=O)C2CCC(NC(=O)C3CCC(NC(=O)[C@H](CCCCN)NC(=O)[C@H](CCCCN)NC(=O)[C@@H](N)CCCNC(=N)N)CC3)CC2)CC1)C(=O)N[C@@H](CCCNC(=N)N)C(=O)N[C@@H](CCCCN)C(N)=O` (stereo not given in full) (H-RKK[X1][X1][X1]RRK-NH2): the IC50 in assay [1] was determined as 20000 nM.

Regarding `NCCCC[C@H](NC(=O)[C@H](CCCN=C(N)N)NC(=O)[C@H](CCCN=C(N)N)NC(=O)C1CCC(NC(=O)C2CCC(NC(=O)C3CCC(NC(=O)[C@H](CCCCN)NC(=O)[C@H](CCCCN)NC(=O)[C@@H](N)CCCN=C(N)N)CC3)CC2)CC1)C(N)=O` (stereo not given in full) (H-RKK[X1][X1][X1]RRK-NH2), the IC50 at CaM kinase II was greater than 200000 nM. In addition, the Ratio in assay [2] is greater than 10.

In the case of H-RKKYKARRK-NH2, the figures for the IC50 (at CaM kinase II; in assay [1]) were greater than 200000 nM and 420 nM, respectively. Also, the Ratio in assay [2] is greater than 476.

Consider H-RKKYKDRRK-NH2, for which the IC50 at CaM kinase II is greater than 200000 nM; in assay [1], 610 nM. In addition, the Ratio in assay [2] is greater than 328.

H-RKKYKERRK-NH2: the 50% inhibitory concentration (IC50) is greater than 200000 nM on CaM kinase II and 870 nM in assay [1]. The Ratio in assay [2] was greater than 230.

H-RKKYKFRRK-NH2: the IC50 at CaM kinase II was greater than 200000 nM; in assay [1] it was 150 nM. Moreover, the Ratio in assay [2] was greater than 1330.

H-RKKYKGRRK-NH2 [listing 1 of 2 here] came in with a 50% inhibitory concentration (IC50) in assay [1] of 310 nM.

In the case of H-RKKYKGRRK-NH2 [listing 2 of 2 here], the IC50 on CaM kinase II is greater than 200000 nM. Also, the Ratio in assay [2] is greater than 645.

With H-RKKYKHRRK-NH2, the 50% inhibitory concentration (IC50) on CaM kinase II was 16200 nM; in assay [1] it was 290 nM. Further, the Ratio in assay [2] was determined as 56.

Turning to H-RKKYKKRRK-NH2, the IC50 on CaM kinase II is greater than 200000 nM; in assay [1] it was 220 nM. In assay [2], the Ratio is greater than 909.

For the compound H-RKKYKLRRK-NH2, the IC50 on CaM kinase II was 132000 nM; in assay [1], 320 nM. For the same compound, in assay [2], the Ratio was found to be 413.

On to H-RKKYKMRRK-NH2 [listing 1 of 2 here], for which the IC50 at CaM kinase II was greater than 200000 nM. Moreover, the Ratio in assay [2] was greater than 1250.

On to H-RKKYKMRRK-NH2 [listing 2 of 2 here], for which it took 160 nM to reach half-maximal inhibition in assay [1] (IC50).

Compound H-RKKYKNRRK-NH2 [listing 1 of 2 here] registered a half-inhibitory concentration (IC50) in assay [1] of 290 nM.

As for H-RKKYKNRRK-NH2 [listing 2 of 2 here], at CaM kinase II, the IC50 was greater than 200000 nM. Further, the Ratio in assay [2] was greater than 690.

In the case of H-RKKYKPRRK-NH2, the results for the IC50 (on CaM kinase II; in assay [1]) were greater than 200000 nM and 120 nM, respectively. The Ratio in assay [2] was greater than 1670.

Take H-RKKYKQRRK-NH2: the IC50 at CaM kinase II is greater than 200000 nM; in assay [1], 300 nM. Also, the Ratio in assay [2] was greater than 667.

Take H-RKKYKSRRK-NH2 [listing 1 of 2 here]: in assay [1], the 50% inhibitory concentration (IC50) was 150 nM.

For the compound H-RKKYKSRRK-NH2 [listing 2 of 2 here], on CaM kinase II, the half-maximal inhibitory concentration (IC50) was greater than 200000 nM. Further, the Ratio in assay [2] is greater than 1330.

Take H-RKKYKVRRK-NH2 [listing 1 of 2 here]: at CaM kinase II, the IC50 is greater than 200000 nM. Moreover, the Ratio in assay [2] was greater than 556.

In assay [1], H-RKKYKVRRK-NH2 [listing 2 of 2 here] gave an IC50 of 360 nM.

In the case of H-RKKYKWRRK-NH2, the values for the concentration for half-maximal inhibition (IC50) (on CaM kinase II; in assay [1]) were 26700 nM and 200 nM, respectively. In addition, the Ratio in assay [2] is 134.

Regarding H-RKKYKYRRK-NH2, the figures for the half-inhibitory concentration (IC50) (on CaM kinase II; in assay [1]) were greater than 200000 nM and 50 nM, respectively. Further, in assay [2], the Ratio is greater than 4000.
